≈ marks a conversion by molar mass, not a printed value.
Key:
Format in all cases: functional
Streptococcus pyogenes [1] = assay: Antibacterial activity against clinical isolate of Streptococcus pyogenes after 24 hrs by disk diffusion method
Staphylococcus aureus [2] = assay: Antibacterial activity against methicillin-resistant Staphylococcus aureus after 24 hrs by disk diffusion method
Pseudomonas aeruginosa [3] = assay: Antibacterial activity against Pseudomonas aeruginosa ATCC 27853 after 24 hrs by disk diffusion method
Klebsiella pneumoniae [4] = assay: Antibacterial activity against clinical isolate of Klebsiella pneumoniae after 24 hrs by disk diffusion method
Escherichia coli [5] = assay: Antibacterial activity against Escherichia coli ATCC 25922 after 24 hrs by disk diffusion method
Streptococcus pyogenes [6] = assay: Antibacterial activity against clinical isolate of Streptococcus pyogenes after 24 hrs by broth dilution method
Staphylococcus aureus [7] = assay: Antibacterial activity against methicillin-resistant Staphylococcus aureus after 24 hrs by broth dilution method
Pseudomonas aeruginosa [8] = assay: Antibacterial activity against Pseudomonas aeruginosa ATCC 27853 after 24 hrs by broth dilution method; details: ATCC 27853, 24 h
Klebsiella pneumoniae [9] = assay: Antibacterial activity against clinical isolate of Klebsiella pneumoniae after 24 hrs by broth dilution method
Escherichia coli [10] = assay: Antibacterial activity against Escherichia coli ATCC 25922 after 24 hrs by broth dilution method; details: ATCC 25922, 24 h
Streptococcus pyogenes [11] = assay: Bactericidal activity against clinical isolate of Streptococcus pyogenes after 18 to 24 hrs by colony counting method
Staphylococcus aureus [12] = assay: Bactericidal activity against methicillin-resistant Staphylococcus aureus after 18 to 24 hrs by colony counting method
Summary of the method: (§1)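 Colonies were counted after 18–24 h at 35 °C. MBC is the lowest concentration that kills 99.9% of the inoculum.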

Pseudomonas aeruginosa [13] = assay: Bactericidal activity against Pseudomonas aeruginosa ATCC 27853 after 18 to 24 hrs by colony counting method; summary of the method: as §1
Klebsiella pneumoniae [14] = assay: Bactericidal activity against clinical isolate of Klebsiella pneumoniae after 18 to 24 hrs by colony counting method
Escherichia coli [15] = assay: Bactericidal activity against Escherichia coli ATCC 25922 after 18 to 24 hrs by colony counting method; summary of the method: as §1
Candida albicans [16] = assay: Antifungal activity against Candida albicans after 48 hrs by agar diffusion method
Aspergillus fumigatus [17] = assay: Antifungal activity against Aspergillus fumigatus after 48 hrs by agar diffusion method
[18] = tested on: Trichophyton mentagrophytes; assay: Antifungal activity against Trichophyton mentagrophytes after 48 hrs by agar diffusion method
Talaromyces marneffei [19] = assay: Antifungal activity against Penicillium marneffei after 48 hrs by agar diffusion method
Candida albicans [20] = assay: Antifungal activity against Candida albicans after 48 hrs
Summary of the method: (§2)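 Broth with two-fold serial dilutions of compound was inoculated with 1.6 × 10⁴–6 × 10⁴ c.f.u/ml and incubated at 35 °C. MIC is the lowest concentration that arrests growth. For MFC, 0.1 ml was spread on agar, colonies were counted after 48 h at 35 °C, and the endpoint was the lowest concentration killing 99.9%.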

Aspergillus fumigatus [21] = assay: Antifungal activity against Aspergillus fumigatus after 48 hrs; summary of the method: as §2
[22] = tested on: Trichophyton mentagrophytes; assay: Antifungal activity against Trichophyton mentagrophytes after 48 hrs; summary of the method: as §2
Talaromyces marneffei [23] = assay: Antifungal activity against Penicillium marneffei after 48 hrs; summary of the method: as §2

| SMILES | diameter of the inhibition zone (DIZ) (Streptococcus pyogenes [1]) [mm] | diameter of the inhibition zone (DIZ) (Staphylococcus aureus [2]) [mm] | diameter of the inhibition zone (DIZ) (Pseudomonas aeruginosa [3]) [mm] | diameter of the inhibition zone (DIZ) (Klebsiella pneumoniae [4]) [mm] | diameter of the inhibition zone (DIZ) (Escherichia coli [5]) [mm] | MIC (Streptococcus pyogenes [6]) [µg/mL] | MIC (Staphylococcus aureus [7]) [µg/mL] | MIC (Pseudomonas aeruginosa [8]) [µg/mL] | MIC (Klebsiella pneumoniae [9]) [µg/mL] | MIC (Escherichia coli [10]) [µg/mL] | MBC (Streptococcus pyogenes [11]) [µg/mL] | MBC (Staphylococcus aureus [12]) [µg/mL] | MBC (Pseudomonas aeruginosa [13]) [µg/mL] | MBC (Klebsiella pneumoniae [14]) [µg/mL] | MBC (Escherichia coli [15]) [µg/mL] | diameter of the inhibition zone (DIZ) (Candida albicans [16]) [mm] | diameter of the inhibition zone (DIZ) (Aspergillus fumigatus [17]) [mm] | diameter of the inhibition zone (DIZ) [18] [mm] | diameter of the inhibition zone (DIZ) (Talaromyces marneffei [19]) [mm] | MFC (Candida albicans [20]) [µg/mL] | other results |
| --- | --- | --- | --- | --- | --- | --- | --- | --- | --- | --- | --- | --- | --- | --- | --- | --- | --- | --- | --- | --- | --- |
| Cc1nn(-c2ccccc2)c(Cl)c1/C=C/C(=O)C1C(=O)NC(=O)NC1=O | 22.2 | 20.2 | 27.2 | 17.1 | 24.8 | 12.5 (≈ 33.5 µM) | 12.5 (≈ 33.5 µM) | 12.5 (≈ 33.5 µM) | 12.5 (≈ 33.5 µM) | 12.5 (≈ 33.5 µM) | 25 (≈ 67.1 µM) | 50 (≈ 134 µM) | 25 (≈ 67.1 µM) | 25 (≈ 67.1 µM) | 50 (≈ 134 µM) | 25.5 | 21.3 | 17.1 | 14.1 | 25 (≈ 67.1 µM) | MIC (Candida albicans [20]): 12.5 µg/mL (≈ 33.5 µM); MFC (Aspergillus fumigatus [21]): 25 µg/mL (≈ 67.1 µM); MIC (Aspergillus fumigatus [21]): 12.5 µg/mL (≈ 33.5 µM); MFC [22]: 25 µg/mL (≈ 67.1 µM); MIC [22]: 12.5 µg/mL (≈ 33.5 µM); MFC (Talaromyces marneffei [23]): 25 µg/mL (≈ 67.1 µM); MIC (Talaromyces marneffei [23]): 12.5 µg/mL (≈ 33.5 µM) |
| Cc1nn(-c2ccccc2)c(Cl)c1/C=C/C(=O)C1C(=O)NC(=S)NC1=O | 18.4 | 17.1 | 22.1 | 15.4 | 20.7 | 25 (≈ 64.3 µM) | 25 (≈ 64.3 µM) | 25 (≈ 64.3 µM) | 25 (≈ 64.3 µM) | 50 (≈ 129 µM) | 100 (≈ 257 µM) | 50 (≈ 129 µM) | 100 (≈ 257 µM) | 50 (≈ 129 µM) | 100 (≈ 257 µM) | 20.4 | 17.9 | 17.1 | 14.1 | 50 (≈ 129 µM) | MIC (Candida albicans [20]): 25 µg/mL (≈ 64.3 µM); MFC (Aspergillus fumigatus [21]): 50 µg/mL (≈ 129 µM); MIC (Aspergillus fumigatus [21]): 25 µg/mL (≈ 64.3 µM); MFC [22]: 50 µg/mL (≈ 129 µM); MIC [22]: 25 µg/mL (≈ 64.3 µM); MFC (Talaromyces marneffei [23]): 100 µg/mL (≈ 257 µM); MIC (Talaromyces marneffei [23]): 25 µg/mL (≈ 64.3 µM) |
| Cc1nn(-c2ccccc2)c(Cl)c1C1CC(C2C(=O)N(C)C(=O)N(C)C2=O)=NN1 (stereo not given) | 17.1 | 16.5 | 21.8 | 15.7 | 19.6 | 25 (≈ 60.3 µM) | 50 (≈ 121 µM) | 50 (≈ 121 µM) | 50 (≈ 121 µM) | 25 (≈ 60.3 µM) | 50 (≈ 121 µM) | 100 (≈ 241 µM) | 100 (≈ 241 µM) | 100 (≈ 241 µM) | 100 (≈ 241 µM) | 20.8 | 17.4 | 16.9 | 14.2 | 100 (≈ 241 µM) | MIC (Candida albicans [20]): 25 µg/mL (≈ 60.3 µM); MFC (Aspergillus fumigatus [21]): 100 µg/mL (≈ 241 µM); MIC (Aspergillus fumigatus [21]): 25 µg/mL (≈ 60.3 µM); MFC [22]: 100 µg/mL (≈ 241 µM); MIC [22]: 25 µg/mL (≈ 60.3 µM); MFC (Talaromyces marneffei [23]): > 100 µg/mL; MIC (Talaromyces marneffei [23]): 50 µg/mL (≈ 121 µM) |
| Cc1nn(-c2ccccc2)c(Cl)c1C1CC(C2C(=O)NC(=O)NC2=O)=NN1 (stereo not given) | 16.8 | 15.3 | 20.1 | 14.7 | 19.2 | 50 (≈ 129 µM) | 100 (≈ 259 µM) | 50 (≈ 129 µM) | 50 (≈ 129 µM) | 50 (≈ 129 µM) | 100 (≈ 259 µM) | > 100 | 100 (≈ 259 µM) | > 100 | > 100 | 20.4 | 16.8 | 16 | 13.1 | 100 (≈ 259 µM) | MIC (Candida albicans [20]): 50 µg/mL (≈ 129 µM); MFC (Aspergillus fumigatus [21]): 100 µg/mL (≈ 259 µM); MIC (Aspergillus fumigatus [21]): 50 µg/mL (≈ 129 µM); MFC [22]: 100 µg/mL (≈ 259 µM); MIC [22]: 50 µg/mL (≈ 129 µM); MFC (Talaromyces marneffei [23]): 100 µg/mL (≈ 259 µM); MIC (Talaromyces marneffei [23]): 50 µg/mL (≈ 129 µM) |
| Cc1nn(-c2ccccc2)c(Cl)c1C1CC(C2C(=O)NC(=S)NC2=O)=NN1 (stereo not given) | 15.2 | 14.2 | 18.2 | 14.4 | 19.1 | 50 (≈ 124 µM) | 100 (≈ 248 µM) | 50 (≈ 124 µM) | 50 (≈ 124 µM) | 50 (≈ 124 µM) | 100 (≈ 248 µM) | > 100 | 100 (≈ 248 µM) | > 100 | 100 (≈ 248 µM) | 20.2 | 16.2 | 15.8 | 13.1 | 100 (≈ 248 µM) | MIC (Candida albicans [20]): 50 µg/mL (≈ 124 µM); MFC (Aspergillus fumigatus [21]): 100 µg/mL (≈ 248 µM); MIC (Aspergillus fumigatus [21]): 25 µg/mL (≈ 62.1 µM); MFC [22]: 100 µg/mL (≈ 248 µM); MIC [22]: 25 µg/mL (≈ 62.1 µM); MFC (Talaromyces marneffei [23]): > 100 µg/mL; MIC (Talaromyces marneffei [23]): > 100 µg/mL |

From ChEMBL document CHEMBL1770075, “Thermal solvent-free synthesis of novel pyrazolyl chalcones and pyrazolines as potential antimicrobial agents” (2011)
